# ChEMBL document CHEMBL1131236, “Antitumor agents. 185. Synthesis and biological evaluation of tridemethylthiocolchicine analogues as novel topoisomerase II inhibitors” (J Med Chem, 1998)
# Experiments:
# SK-MEL-2 [1] = assay: In vitro growth inhibition of SK-MEL-2, malignant melanoma.; assay type: functional, cell-based; settings: Homo sapiens
# Outline: (§1)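 Human tumor lines screened in-house: KB, A549, MCF-7, CAKI-1 and SK-MEL-2. Read-out was SRB staining with absorbance at 562 nm.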
# Tubulin = assay type: protein-complex assay
# MCF7 [2] = assay: (§2) In vitro growth inhibition of MCF-7, breast adenocarcinoma.; assay type: functional, cell-based; settings: Homo sapiens; outline: as §1
# A549 [3] = assay: In vitro percent inhibition of A549, lung carcinoma.; assay type: functional, Homo sapiens
# CAKI-1 [4] = assay: (§3) In vitro percent inhibition of CAKI-1, Kidney carcinoma; assay type: functional, Homo sapiens; set-up: concentration or dose not given beside the values
# A549 [5] = assay: In vitro growth inhibition of A549, lung carcinoma.; assay type: functional, cell-based; settings: Homo sapiens; outline: as §1
# DNA topoisomerase II [6] = target: T1, DNA topoisomerase II (Homo sapiens, UniProt P11388+Q02880); assay: In vitro inhibitory activity at 100 uM against topoisomerase II measured as ATP-dependent unknotting of P4 DNA compared to enzyme and DNA control.; assay type: protein assay
# [7] = target: T2, DNA topoisomerase 1 (Homo sapiens) (UniProt P11387); assay: In vitro inhibitory activity at 100 uM against topoisomerase I measured as ATP-independent relaxation of supercoiled plasmid DNA compared to enzyme and DNA control.
# T2 sequence (whole entry): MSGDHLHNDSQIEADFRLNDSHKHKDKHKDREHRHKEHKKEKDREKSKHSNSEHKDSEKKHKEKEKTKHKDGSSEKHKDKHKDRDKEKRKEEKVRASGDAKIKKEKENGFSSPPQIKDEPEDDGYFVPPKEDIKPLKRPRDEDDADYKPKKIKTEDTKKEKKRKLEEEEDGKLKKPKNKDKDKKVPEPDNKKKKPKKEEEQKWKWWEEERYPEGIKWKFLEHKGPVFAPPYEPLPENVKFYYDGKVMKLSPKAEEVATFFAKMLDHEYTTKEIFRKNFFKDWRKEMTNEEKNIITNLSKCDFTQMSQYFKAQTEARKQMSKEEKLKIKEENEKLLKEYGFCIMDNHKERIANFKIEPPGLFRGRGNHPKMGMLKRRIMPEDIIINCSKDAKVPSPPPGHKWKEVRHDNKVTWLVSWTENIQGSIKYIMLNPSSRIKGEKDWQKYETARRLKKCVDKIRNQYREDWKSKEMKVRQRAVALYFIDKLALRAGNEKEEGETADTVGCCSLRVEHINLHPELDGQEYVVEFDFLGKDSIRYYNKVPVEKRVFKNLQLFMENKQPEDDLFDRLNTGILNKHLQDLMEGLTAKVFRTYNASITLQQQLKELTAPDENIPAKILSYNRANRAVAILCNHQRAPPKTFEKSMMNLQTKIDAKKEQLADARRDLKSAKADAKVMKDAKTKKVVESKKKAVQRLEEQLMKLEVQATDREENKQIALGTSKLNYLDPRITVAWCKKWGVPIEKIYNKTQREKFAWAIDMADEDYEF
# MCF7 [8] = assay: as §2; assay type: functional, Homo sapiens; outline: as §1
# CAKI-1 [9] = assay: In vitro growth inhibition of CAKI-1, Kidney carcinoma; assay type: functional, cell-based; settings: Homo sapiens; outline: as §1
# KB [10] = assay: In vitro growth inhibition of KB, epidermoid carcinoma of the nasopharynx.; assay type: functional, cell-based; settings: Homo sapiens; outline: as §1
# CAKI-1 [11] = assay: as §3; assay type: functional, Homo sapiens
# SK-MEL-2 [12] = assay: In vitro percent inhibition of SK-MEL-2, malignant melanoma.; assay type: functional, Homo sapiens
# MCF7 [13] = assay: In vitro percent inhibition of MCF-7, breast adenocarcinoma.; assay type: functional, Homo sapiens
# KB [14] = assay: In vitro percent inhibition of KB, epidermoid carcinoma of the nasopharynx.; assay type: functional, Homo sapiens
# SK-MEL-2 [15] = assay: In vitro percent inhibition of SK-MEL-2 cells, malignant melanoma.; assay type: functional, Homo sapiens; set-up: concentration or dose not given beside the values
# DNA topoisomerase II [16] = target: T1, DNA topoisomerase II; assay: In vitro activity against mammalian topoisomerase II measured as ATP-dependent unknotting of P4 DNA compared to enzyme and DNA control; assay type: protein assay
# Outline: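 Topo II inhibition read as ATP-dependent unknotting of P4 DNA, compared with enzyme-only and DNA-only control reactions.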
# KB [17] = assay: In vitro growth inhibition of KB, epidermoid carcinoma of the nasopharynx; assay type: functional, cell-based; settings: Homo sapiens; outline: as §1
# KB [18] = assay: In vitro epidermoid carcinoma of the nasopharynx; assay type: functional, Homo sapiens; outline: as §1
# A549 (Homo sapiens) = assay: In vitro percent inhibition of A549, lung carcinoma
# Tubulin alpha chain = Tubulin alpha chain (Sus scrofa, UniProt P02550); assay: In vitro inhibition of mammalian tubulin polymerization by 50%; Inactive
# Chain of Tubulin alpha chain (P02550 whole entry, looked up): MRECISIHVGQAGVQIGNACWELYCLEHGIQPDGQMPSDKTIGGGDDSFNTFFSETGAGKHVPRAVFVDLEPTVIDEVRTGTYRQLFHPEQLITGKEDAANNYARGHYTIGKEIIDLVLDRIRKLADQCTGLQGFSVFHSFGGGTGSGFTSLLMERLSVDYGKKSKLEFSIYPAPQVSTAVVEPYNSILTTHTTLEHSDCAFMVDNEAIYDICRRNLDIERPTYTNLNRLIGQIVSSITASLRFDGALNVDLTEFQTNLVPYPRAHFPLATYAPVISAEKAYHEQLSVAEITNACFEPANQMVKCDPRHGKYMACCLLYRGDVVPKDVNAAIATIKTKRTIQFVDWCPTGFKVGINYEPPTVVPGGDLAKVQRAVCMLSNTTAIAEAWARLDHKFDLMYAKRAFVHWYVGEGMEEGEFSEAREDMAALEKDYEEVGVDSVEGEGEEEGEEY
smiles,measurement,setting,value
CCC(=O)Oc1cc2c(c(OC(=O)CC)c1OC(=O)CC)-c1ccc(SC)c(=O)cc1[C@@H](NC(=O)c1ccc([N+](=O)[O-])cc1)CC2,EC50,SK-MEL-2 [1],12.9 µg/mL
same,IC50,Tubulin,> 40 µM
same,EC50,MCF7 [2],> 12.9 µg/mL
same,Inhibition,A549 [3],29%
same,Inhibition,CAKI-1 [4],16%
same,EC50,A549 [5],> 25.9 µg/mL
same,inhibition,DNA topoisomerase II [6],0%
same,inhibition,[7],0%
same,Inhibition,MCF7 [8],40%
same,EC50,CAKI-1 [9],> 25.9 µg/mL
same,EC50,KB [10],12.3 µg/mL
CSc1ccc2c(cc1=O)[C@@H](NC(=O)c1ccc(F)cc1)CCc1cc(O)c(O)c(O)c1-2,IC50,Tubulin,> 40 µM
same,inhibition,DNA topoisomerase II [6],100%
same,inhibition,[7],0%
COc1cc2c(c(OC)c1OC)-c1ccc(OC)c(=O)cc1[C@@H](NC(C)=O)CC2 [COLCHICINE],EC50,SK-MEL-2 [1],0.008 µg/mL
same,EC50,MCF7 [2],> 0.4 µg/mL
same,EC50,A549 [5],0.022 µg/mL
same,EC50,CAKI-1 [9],0.4 µg/mL
same,EC50,KB [10],0.002 µg/mL
Br.CSc1ccc2c(cc1=O)[C@@H](N)CCc1cc(O)c(O)c(O)c1-2,EC50,SK-MEL-2 [1],> 13.2 µg/mL
same,EC50,MCF7 [2],> 13.2 µg/mL
same,Inhibition,CAKI-1 [11],2%
same,Inhibition,A549 [3],0%
same,EC50,A549 [5],> 13.2 µg/mL
same,Inhibition,SK-MEL-2 [12],0%
same,Inhibition,MCF7 [13],23%
same,inhibition,DNA topoisomerase II [6],100%
same,inhibition,[7],0%
same,EC50,CAKI-1 [9],> 13.2 µg/mL
same,Inhibition,KB [14],0%
same,EC50,KB [10],> 13.2 µg/mL
CSc1ccc2c(cc1=O)[C@@H](NC(C)=O)CCc1cc(O)c(O)c(O)c1-2,EC50,MCF7 [2],13.6 µg/mL
same,Inhibition,SK-MEL-2 [15],0%
same,Inhibition,CAKI-1 [4],22%
same,IC50,DNA topoisomerase II [16],9 µM
same,EC50,KB [17],> 17.8 µg/mL
same,Inhibition,KB [18],0%
CSc1ccc2c(cc1=O)[C@@H](NC(=O)c1ccc(N)cc1)CCc1cc(O)c(O)c(O)c1-2,EC50,SK-MEL-2 [1],> 18 µg/mL
same,EC50,MCF7 [2],14.8 µg/mL
same,Inhibition,SK-MEL-2 [15],0%
same,Inhibition,CAKI-1 [4],13%
same,EC50,A549 [5],> 18 µg/mL
same,Inhibition,A549 (Homo sapiens),39%
same,Inhibition,KB [18],35%
same,EC50,CAKI-1 [9],> 18 µg/mL
same,EC50,KB [10],> 18 µg/mL
CSc1ccc2c(cc1=O)[C@@H](NC(=O)C13CC4CC(CC(C4)C1)C3)CCc1cc(O)c(O)c(O)c1-2,IC50,Tubulin,> 40 µM
same,inhibition,DNA topoisomerase II [6],0%
same,inhibition,[7],0%
CSc1ccc2c(cc1=O)[C@@H](NC(=O)c1ccc(CBr)cc1)CCc1cc(O)c(O)c(O)c1-2,IC50,Tubulin,> 40 µM
same,inhibition,DNA topoisomerase II [6],100%
same,inhibition,[7],0%
COc1c(O)c(O)cc2c1-c1ccc(SC)c(=O)cc1[C@@H](NC(C)=O)CC2,IC50,DNA topoisomerase II [16],38 µM
CSc1ccc2c(cc1=O)[C@@H](NC(=O)c1ccc(NC(=O)C34CCC(C)(C(=O)O3)C4(C)C)cc1)CCc1cc(O)c(O)c(O)c1-2 (stereo partly drawn),IC50,Tubulin,> 40 µM
same,inhibition,DNA topoisomerase II [6],0%
same,inhibition,[7],0%
CCCCCC(=O)N[C@H]1CCc2cc(O)c(O)c(O)c2-c2ccc(SC)c(=O)cc21,IC50,Tubulin,> 40 µM
same,inhibition,DNA topoisomerase II [6],100%
same,inhibition,[7],0%
CSc1ccc2c(cc1=O)[C@@H](NC(=O)C13CCC(C)(C(=O)O1)C3(C)C)CCc1cc(O)c(O)c(O)c1-2 (stereo partly drawn),IC50,Tubulin,> 40 µM
same,inhibition,DNA topoisomerase II [6],0%
same,inhibition,[7],0%
COc1cc([C@@H]2c3cc4c(cc3[C@@H](O[C@@H]3O[C@@H]5CO[C@@H](C)O[C@H]5[C@H](O)[C@H]3O)[C@H]3COC(=O)[C@H]23)OCO4)cc(OC)c1O [ETOPOSIDE],IC50,Tubulin alpha chain,Not Active
